This is a sample that favours compounds with a hit; in the whole collection about 4.8% have one here.
FLuc inhib CS: firefly luciferase enzyme inhibitors, primary screen, artefact control for luciferase-based inhibitor screens, biochemical, luminescence, ATPLite | Luciferin 4-monooxygenase (Photinus pyralis), P08659 | 10 min | inhibition, % at 10 µM | hit rate 1.5% among 200,000 | AID 1006, 2008;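 active = inhibition above about 50% when tested at 10 µM, limit read from the data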
APP 5UTR inh: inhibitors of APP translation via 5'UTR reporter, primary screen, APP 5'UTR luciferase, SH-SY5Y cells | inhibition, % at 2 µM | hit rate 0.82% among 190,000 | SH-SY5Y APP 5'UTR-luciferase reporter, luminescence | AID 1285, 2008;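 active = inhibition above a set limit, derived from the sample mean plus 3 SD, cut at about 45% in these data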
STAT1 act: STAT1 signaling activators, primary screen, cell-based, HTS, luciferase reporter | NIH 3T3 STAT1-luciferase reporter, IFN-gamma, luminescence; 100% = IFN-gamma alone, no compound | activation (% of control), % at 5.5 µM | hit rate 2.6% among 200,000 | AID 932, 2007;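 active = activation above the screen-wide mean activation plus 3 SD, cut at about 130% in these data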
FLuc act counter: FLuc activators, initial screening, artefact control for FLuc-dependent activation tests, biochemical, ATPlite luminescence | Luciferin 4-monooxygenase (Photinus pyralis), P08659 | ATPlite luciferase biochemical, 10 min; 0 = ATP-free wells, 1 = DMSO control | activation factor at 10 µM | 200,000 tested, under 10 active;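 active = luciferase activation factor, scaled between plate controls, of at least 2 with compound at 10 µM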
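Assay system: Luciferase/luciferin detection reagent, cell-free biochemical luciferase assay / Also added: ATP substrate / Schedule: 10 min at ambient temperature / Measured by: luminescence measurement of luciferase light output / Benchmarks: low control with PBS replacing ATP, high control enzyme plus ATP without compound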
APP 5'UTR act: activators of APP 5'UTR luciferase reporter, primary screen, SH-SY5Y cells | SH-SY5Y APP 5'UTR luciferase reporter, luminescence; zero percent = DMSO vehicle wells | activation, % at 2 µM | hit rate 1% among 190,000;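 active = activation above a set limit, based on mean plus 3 SD of controls, cut at about 140% in these data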
NF-kB neuron act: activators of NF-kB expression in neurons, primary screen, cell-based, HTS; human neuronal cells, NF-kB reporter expression; hits give high values; fold change at 12.5 µM; hit rate 1.6% among 190,000; in the data active = fold change above about 3.3
A number is an active result; 0 = inactive.

SMILES	FLuc inhib CS	APP 5UTR inh	STAT1 act	FLuc act counter	APP 5'UTR act	NF-kB neuron act
COC(=O)c1sc2nc(C)c([N+](=O)[O-])c(C)c2c1N	0	0	0	0	0	0
Cn1c(N=Nc2ccc(N3CCOCC3)cc2)[n+](C)c2ccccc21	59	0	0	0	0	0
CC(=O)N1CC[n+]2c(-c3ccc(Cl)cc3)csc21	0	0	0	0	0	0
COc1ccc(NC(=O)COC(=O)/C=C/c2cnc3ccccc3n2)cc1	0	0	0	0	0	0
O=C(CCCN1C(=O)c2cccc3cccc(c23)C1=O)NC1CCS(=O)(=O)C1 (configuration not stated)	0	0	0	0	0	0
O=C(COc1nncc2ccccc12)NCC(F)(F)F	0	0	0	0	0	0
O=C(Cn1nnc2ccccc21)OCc1ccccc1	0	0	0	0	0	0
CC(OC(=O)c1nc(-c2ccccc2)n(-c2ccccc2)n1)C(=O)Nc1cc(Cl)cc(Cl)c1 (configuration not stated)	0	0	0	0	0	0
COc1ccccc1C(=O)Nc1ccccn1	0	0	132	0	0	0
Cc1ccccc1-c1nc2ccccc2[nH]1	0	0	133.1	0	0	0
COc1cc(OC)cc(-c2nc3cc(C)ccc3o2)c1	0	0	158	0	0	6.2
Fc1ccc(Nc2nc(-c3cccnc3)cs2)cc1	0	0	136	0	0	3.6
CC(C)C(=O)Nc1cccc(C(=O)Nc2ccccc2C(=O)O)c1	60.6	0	0	0	0	0
O=[N+]([O-])c1nn(-c2ccc3c(c2)OCCO3)n(O)c1=NCc1ccc(F)cc1	0	0	143.3	0	0	0
CCc1cc2c(=O)c(-c3ccc4c(c3)OCCO4)coc2cc1OC(=O)c1ccco1	0	0	0	0	141.0	0
O=C(/C=C/Nc1ccc(F)cc1)c1ccc(Oc2ncccn2)cc1	0	0	0	0	0	0
Cc1ccc(-c2nc3cc(Cl)ccc3o2)cc1	86	0	162	0	0	8.5
Cc1ccc(C(=O)NC(C#N)=C(Cl)Cl)cc1	0	57.7	0	0	0	0
O=c1c2nnn(Cc3ccc(Cl)cc3)c2ncn1Cc1ccc(F)cc1	0	0	0	0	0	0
Cc1ccc2c(c1)C(c1ccncc1)=NNC(c1ccccc1)=N2	0	0	0	0	0	0
Nc1ccc(C(=O)OCc2nc3c(ccc4ccccc43)[nH]2)cc1	0	0	150.9	0	0	0
Fc1ccccc1-c1nc2ccccc2[nH]1	55.4	0	133.7	0	0	0
COc1ccc(Cc2nnc(N/N=C/c3ccc(O)cc3O)[nH]c2=O)cc1OC	0	0	0	0	0	0
Cc1nn(-c2nc3ccccc3s2)c(N)c1Sc1ccc(F)cc1	0	0	138.3	0	0	0
CCCCNC(=S)N/N=C/c1ccc(OCC(=O)Nc2c(C)cc(C)cc2C)c(OC)c1	0	0	0	0	0	0
SMILES	FLuc inhib CS	APP 5UTR inh	STAT1 act	FLuc act counter	APP 5'UTR act	NF-kB neuron act
Fc1ccc(N/N=C/c2ccc(N3CCOCC3)cc2)c(F)c1	0	0	131.1	0	0	3.57
Cc1cccc2c1N(CCOc1ccccc1Cl)C(=O)C2=O	0	0	0	0	0	3.7
O=C(CCOc1ccccc1F)N1CCN(c2ccccc2O)CC1	0	0	0	0	0	0
O=C(c1ccc(Cl)cc1)c1oc2ccccc2c1CS(=O)c1ccccc1 (configuration not stated)	0	0	0	0	0	0
COc1cccc(-c2cc(=O)c3cc(NC(=O)c4ccc(N(C)C)cc4)ccc3[nH]2)c1	0	92.0	0	0	0	0
CN(C)S(=O)(=O)Oc1ccc(C(=O)Nc2ccc([N+](=O)[O-])cc2)cc1	0	0	0	0	0	0
CCC(C(=O)NC1CCCCC1)n1c(SCc2cccc(C)c2)nc2ccncc21 (configuration not stated)	68	0	0	0	0	0
CCn1c(SCC(=O)NNC(=O)c2ccc(OC)cc2)nnc1-c1ccco1	0	0	0	0	0	0
